The nature of test [1]: hit retest on RPL19A-GFP reporter strain – cell-based, S. cerevisiae, flow cytometry, cherry picks, mother/daughter gates, confirmation (AID 2270;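 active means GFP response below 50% of the DMSO control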). The conditions noted are these: 3 h, at 10 µM, stronger effect = lower value, 100 = same GFP as DMSO wells. For orientation: A flow cytometer gives signals particle by particle.
Test [2] can be described thus: yeast TOR pathway reporter LAP4-GFP change – cell-based, cherry picks, flow cytometry, mother/daughter gates, confirmation (AID 2271;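 active means GFP response above 150% of the DMSO control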;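 further: ratio of sample to DMSO plate mean so 100% equals DMSO level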). The conditions noted are these: S. cerevisiae LAP4-GFP strain, 3 h, at 10 µM, stronger effect = higher value, 100 means same as DMSO control. The procedure, abridged: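 Test system: GFP-fusion yeast strain. Medium: synthetic complete (SC) yeast growth medium. Timing: 3 h treatment at 30 °C with rotation. Measured by: GFP by flow cytometry. Control set: positive rapamycin (400 ng/mL), negative DMSO.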

Test [3] can be described thus: TOR pathway reporter MEP2-GFP, retest of hits – S. cerevisiae, flow cytometry GFP, cherry picks, confirmation (AID 2272;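 active means GFP response above 150% of the DMSO control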;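 further: ratio of well signal to plate DMSO mean so 100% equals DMSO level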). The conditions noted are these: S. cerevisiae MEP2-GFP strain, 3 h, at 10 µM, stronger effect = higher value.
Test [4] is described as follows: yeast AGP1-GFP fluorescence change, single-dose – cell-based, flow cytometry, S. cerevisiae, cherry picks, confirmation (AID 2273).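 Further: median GFP channel fluorescence over the whole cell population gate.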 To be noted: S. cerevisiae AGP1-GFP strain, 3 h, at 10 µM.
Test [5] is described as follows: TOR pathway CIT2 reporter hit retest – S. cerevisiae, GFP fusion, cherry picks, mother/daughter gates, confirmation (AID 2274). The conditions noted are these: S. cerevisiae CIT2-GFP strain, flow cytometry, 3 h, at 10 µM, stronger effect = higher value.
Where [6] appears, read: measured here: daughter cell gate.
Where [7] appears, read: measured here: mother cell gate.
[8] abbreviates: measured here: daughter cell gate response.
The mark [9] stands for this setting: measured here: mother cell gate response.

Active and inactive are the calls of the source.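 How the source made its calls, unless noted: active means GFP response above 150% of the DMSO level; inconclusive means fewer than 70 events counted for a yeast strain; inactive means the rest.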

The text below walks through data of PubChem BioAssay.

For the compound `O=C(c1cc(-c2cccc(Cl)c2)on1)N1CCc2ccccc2C1`, the GFP response vs DMSO in test [1] is 99.2% (inactive); in test [1] (setting [6]), 100%; in test [1] (setting [7]) it was 99.5%; in test [3] it was 99% (inactive). For the same compound, the GFP response relative to DMSO is 95.7% (inactive) in test [2], 95.9% in test [2] (setting [8]) and 95.2% in test [2] (setting [9]). For the same compound, the GFP response, % of DMSO in test [4] is 104% (inactive); in test [5], 97.3% (inactive); in test [5] (setting [6]), 97.4%; in test [5] (setting [7]) it was 96.8%.
For `CCN(Cc1ccccc1)S(=O)(=O)c1ccc(C(=O)Nc2nnc(C3CC3)o2)cc1`, the GFP response vs DMSO in test [1] was 98% (inactive); in test [1] (setting [6]), 97%; in test [1] (setting [7]), 98.6%; in test [3], 99.5% (inactive). Moreover, the GFP response relative to DMSO is 106% (inactive) in test [2], 105% in test [2] (setting [8]) and 104% in test [2] (setting [9]). Besides, the GFP response, % of DMSO in test [4] was 96.9% (inactive); in test [5], 99.3% (inactive); in test [5] (setting [6]), 100%; in test [5] (setting [7]), 96.8%.
Consider `COc1ccccc1N1C(=O)CC(Sc2ncccc2C(=O)O)C1=O` (configuration not stated), for which the GFP response vs DMSO in test [1] was 100% (inactive); in test [1] (setting [6]) it was 98.4%; in test [1] (setting [7]), 100%; in test [3], 100% (inactive). Besides, the GFP response relative to DMSO is 95% (inactive) in test [2], 95.6% in test [2] (setting [8]) and 97.2% in test [2] (setting [9]). Further, the GFP response, % of DMSO in test [4] is 99.2% (inactive); in test [5], 100% (inactive); in test [5] (setting [6]), 99.7%; in test [5] (setting [7]), 99.8%.
On to `O=C(Nc1nc(-c2ccccc2)cs1)c1cccc([N+](=O)[O-])c1`, for which the GFP response vs DMSO in test [1] was 102% (inactive); in test [1] (setting [6]) it was 100%; in test [1] (setting [7]) it was 94.5%; in test [3], 105% (inactive). In addition, the values for the GFP response relative to DMSO in test [2], in test [2] (setting [8]) and in test [2] (setting [9]) were 101% (inactive), 95.9% and 95.2%, respectively. Further, the GFP response, % of DMSO was 108% (inactive) in test [4] and 98.8% (inactive) in test [5].
Take `O=C(Nc1c(-c2ccccc2)nc2ccccn12)c1ccco1`: the GFP response vs DMSO in test [1] was 100% (inactive); in test [1] (setting [6]) it was 102%; in test [1] (setting [7]) it was 99.8%; in test [3], 98.3% (inactive). The GFP response relative to DMSO in test [2] was 99.2% (inactive); in test [2] (setting [8]) it was 94.4%; in test [2] (setting [9]), 96.1%. In addition, the GFP response, % of DMSO in test [4] was 98.9% (inactive); in test [5], 103% (inactive); in test [5] (setting [7]), 106%.
Consider `COc1ccc(N2CCN(c3nc4c(C)cccn4c(=O)c3/C=C(\C#N)C(N)=O)CC2)cc1`, for which the GFP response vs DMSO was 97.8% (inactive) in test [1], 97.3% in test [1] (setting [6]), 97.5% in test [1] (setting [7]) and 103% (inactive) in test [3]. For the same compound, the GFP response relative to DMSO is 101% (inactive) in test [2], 101% in test [2] (setting [8]) and 101% in test [2] (setting [9]). Further, the GFP response, % of DMSO is 106% (inactive) in test [4], 103% (inactive) in test [5], 105% in test [5] (setting [6]) and 102% in test [5] (setting [7]).
Consider `CCOc1ccc(-c2nc(-c3ccc(OC)cc3)no2)cc1OCC`, for which the GFP response vs DMSO was 101% (inactive) in test [1], 101% in test [1] (setting [6]), 101% in test [1] (setting [7]) and 102% (inactive) in test [3]. Besides, the GFP response relative to DMSO in test [2] is 94.2% (inactive); in test [2] (setting [8]) it was 92.2%; in test [2] (setting [9]) it was 93.6%. Besides, the GFP response, % of DMSO in test [4] was 96% (inactive); in test [5], 99.3% (inactive); in test [5] (setting [6]), 100%; in test [5] (setting [7]), 99.1%.
In the case of `COC(=O)c1ccc(N2C(=O)CC(SCCN)C2=O)cc1` (configuration not stated), the GFP response vs DMSO was 98.7% (inactive) in test [1], 100% in test [1] (setting [6]), 98.4% in test [1] (setting [7]) and 101% (inactive) in test [3]. The results for the GFP response relative to DMSO in test [2], in test [2] (setting [8]) and in test [2] (setting [9]) were 98.9% (inactive), 102% and 100%, respectively. The GFP response, % of DMSO in test [4] was 103% (inactive); in test [5], 100% (inactive); in test [5] (setting [6]), 103%; in test [5] (setting [7]), 99.3%.
`C=CCOc1ccc(C(=O)/C=C2/C(=O)Nc3ccccc32)cc1`: the GFP response vs DMSO is 97.6% (inactive) in test [1], 93.6% in test [1] (setting [6]), 97.2% in test [1] (setting [7]) and 111% (inactive) in test [3]. In addition, the GFP response relative to DMSO in test [2] is 113% (inactive); in test [2] (setting [8]), 108%; in test [2] (setting [9]) it was 117%. The GFP response, % of DMSO in test [4] is 112% (inactive); in test [5] it was 95.2% (inactive); in test [5] (setting [6]) it was 93.2%; in test [5] (setting [7]), 93.4%.
With `COc1cc(NC(=O)c2ccc(C)cc2C)ccc1NC(=O)c1cc2ccccc2o1`, the GFP response vs DMSO is 97.1% (inactive) in test [1], 95.9% in test [1] (setting [6]), 94.4% in test [1] (setting [7]) and 106% (inactive) in test [3]. Further, the results for the GFP response relative to DMSO in test [2], in test [2] (setting [8]) and in test [2] (setting [9]) were 97.7% (inactive), 97.5% and 95.4%, respectively. The GFP response, % of DMSO in test [4] was 105% (inactive); in test [5], 97.2% (inactive); in test [5] (setting [6]) it was 101%; in test [5] (setting [7]), 97.1%.
In the case of `Cc1cc(N2CCC(C)CC2)n2ncc(-c3ccccc3)c2n1`, the GFP response vs DMSO in test [1] is 99.9% (inactive); in test [1] (setting [6]) it was 98.7%; in test [1] (setting [7]) it was 100%; in test [3] it was 97.8% (inactive). The GFP response relative to DMSO in test [2] was 96.2% (inactive); in test [2] (setting [8]), 94.1%; in test [2] (setting [9]) it was 98.3%. Also, the GFP response, % of DMSO in test [4] is 101% (inactive); in test [5] it was 102% (inactive); in test [5] (setting [6]) it was 99.7%; in test [5] (setting [7]), 101%.
`COc1ccc(C(=O)c2nccc3ccccc23)cc1`: the GFP response vs DMSO was 96.8% (inactive) in test [1], 86.1% in test [1] (setting [6]), 91.3% in test [1] (setting [7]) and 96.2% (inactive) in test [3]. For the same compound, the GFP response relative to DMSO was 106% (inactive) in test [2], 104% in test [2] (setting [8]) and 99.3% in test [2] (setting [9]). Besides, the results for the GFP response, % of DMSO in test [4] and in test [5] were 100% (inactive) and 98.3% (inactive), respectively.
As to `O=C(CNC(=O)c1ccncc1)N/N=C/c1cccc([N+](=O)[O-])c1`, the GFP response vs DMSO in test [1] was 99.2% (inactive); in test [1] (setting [6]) it was 98.6%; in test [1] (setting [7]) it was 99.4%; in test [3] it was 105% (inactive). Further, the figures for the GFP response relative to DMSO in test [2], in test [2] (setting [8]) and in test [2] (setting [9]) were 97.9% (inactive), 97.6% and 98.3%, respectively. The GFP response, % of DMSO in test [4] was 94.7% (inactive); in test [5], 99.7% (inactive); in test [5] (setting [6]), 101%; in test [5] (setting [7]), 99.7%.
For `CNc1nc(-c2ccccc2)cc(C(F)(F)F)c1C#N`, the GFP response vs DMSO in test [1] was 97.4% (inactive); in test [1] (setting [6]), 95.3%; in test [1] (setting [7]), 92.9%; in test [3] it was 104% (inactive). In addition, the GFP response relative to DMSO in test [2] was 96.2% (inactive); in test [2] (setting [8]), 95.6%; in test [2] (setting [9]), 93.1%. Also, the GFP response, % of DMSO in test [4] was 102% (inactive); in test [5], 102% (inactive); in test [5] (setting [6]), 99.7%; in test [5] (setting [7]) it was 98.7%.
`O=C1c2cccc3c([N+](=O)[O-])ccc(c23)C(=O)N1O`: the GFP response vs DMSO in test [1] is 131% (inactive); in test [1] (setting [6]) it was 136%; in test [1] (setting [7]), 124%; in test [3], 404% (active). Moreover, the GFP response relative to DMSO in test [2] is 249% (active); in test [2] (setting [8]), 250%; in test [2] (setting [9]) it was 251%. Further, the GFP response, % of DMSO in test [4] is 132% (inactive); in test [5] it was 256% (active); in test [5] (setting [6]), 247%; in test [5] (setting [7]), 223%.
As for `O=C(OC(c1ccc(NS(=O)(=O)c2ccccc2)cc1)(C(F)(F)F)C(F)(F)F)c1ccccc1`, the GFP response vs DMSO is 100% (inactive) in test [1], 101% in test [1] (setting [6]), 100% in test [1] (setting [7]) and 110% (inactive) in test [3]. Further, the GFP response relative to DMSO in test [2] was 94.9% (inactive); in test [2] (setting [8]), 95.1%; in test [2] (setting [9]) it was 95.1%. Further, the GFP response, % of DMSO was 104% (inactive) in test [4], 92.2% (inactive) in test [5], 95.2% in test [5] (setting [6]) and 91.8% in test [5] (setting [7]).
For `Cc1ccc(/C(C#N)=C\c2ccc(N3CCOCC3)o2)cc1`, the GFP response vs DMSO was 97.8% (inactive) in test [1], 97.1% in test [1] (setting [6]), 98% in test [1] (setting [7]) and 109% (inactive) in test [3]. Moreover, the figures for the GFP response relative to DMSO in test [2], in test [2] (setting [8]) and in test [2] (setting [9]) were 102% (inactive), 104% and 103%, respectively. The GFP response, % of DMSO in test [4] is 99.4% (inactive); in test [5] it was 98.8% (inactive); in test [5] (setting [6]) it was 99.2%; in test [5] (setting [7]), 99.3%.
